Reference: ChEMBL document CHEMBL1121653, “Potential pancreatic imaging agents. Tellurium-123m labeled DL-alpha-amino-gamma-(phenyltelluro)butyric acid” (J Med Chem, 1981)

What was measured:
[1] = test system: Rattus norvegicus; assay: Compound was evaluated for the distribution of radioactivity in female rat spleen at time interval 60 minutes following intravenous administration of [123mTe]- Labeled-DL-cu-Amino-r-( phenyltel1uro) butyric Acid, expressed as mean dose per gram of tis; type: ADME, organism-based; details: in vivo, 1 h
In short: (§1)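 Female Fischer 344 rats, 10–12 weeks old (180–210 g), fed ad libitum, given the 123mTe-labeled amino acid through a lateral tail vein under ether anesthesia. The basic solution was neutralized to pH ~8 with 1 N HCl and filtered (0.22 μm) before injection. Rats were decapitated at 30 min, 60 min, 4 h or 24 h. Organs were rinsed in saline and weighed, and radioactivity was counted on a Ge(Li) analyzer. Values are %dose/g, mean ± SD of 3 rats.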

[2] = test system: Rattus norvegicus; assay: Compound was evaluated for the distribution of radioactivity in female rat kidneys at time interval 60 minutes following intravenous administration of [123mTe]- Labeled-DL-cu-Amino-r-( phenyltel1uro) butyric Acid, expressed as mean dose per gram of ti; type: ADME, organism-based, Kidney; details: in vivo, 1 h; in short: as §1
[3] = test system: Rattus norvegicus; assay: Compound was evaluated for the distribution of radioactivity in female rat blood at time interval 24 hours following intravenous administration of [123mTe]- Labeled-DL-cu-Amino-r-( phenyltel1uro) butyric Acid, expressed as mean dose per gram of tissue; type: ADME, organism-based; details: in vivo; in short: as §1
[4] = test system: Rattus norvegicus; assay: Compound was evaluated for the distribution of radioactivity in female rat kidneys at time interval 30 minutes following intravenous administration in kidneys of [123mTe]- Labeled-DL-cu-Amino-r-( phenyltel1uro) butyric Acid, expressed as mean dose per; type: ADME, organism-based, Kidney; details: in vivo, 0.5 h; in short: as §1
[5] = test system: Rattus norvegicus; assay: Compound was evaluated for the distribution of radioactivity in female rat liver at time interval 30 minutes following intravenous administration of [123mTe]- Labeled-DL-cu-Amino-r-( phenyltel1uro) butyric Acid, expressed as mean dose per gram of tiss; type: ADME, organism-based; details: in vivo, 0.5 h; in short: as §1
[6] = test system: Rattus norvegicus; assay: Compound was evaluated for the distribution of radioactivity in female rat blood at time interval 30 minutes following intravenous administration of [123mTe]- Labeled-DL-cu-Amino-r-( phenyltel1uro) butyric Acid, expressed as mean dose per gram of tiss; type: ADME, organism-based; details: in vivo, 0.5 h; in short: as §1
[7] = test system: Rattus norvegicus; assay: Compound was evaluated for the distribution of radioactivity in female rat pancreas at time interval 4 hours following intravenous administration of [123mTe]- Labeled-DL-cu-Amino-r-( phenyltel1uro) butyric Acid, expressed as mean dose per gram of tiss; type: ADME, organism-based; details: in vivo; in short: as §1
[8] = test system: Rattus norvegicus; assay: Compound was evaluated for the distribution of radioactivity in female rat spleen at time interval 4 hours following intravenous administration of [123mTe]- Labeled-DL-cu-Amino-r-( phenyltel1uro) butyric Acid, expressed as mean dose per gram of tissue; type: ADME, organism-based; details: in vivo; in short: as §1
[9] = test system: Rattus norvegicus; assay: Compound was evaluated for the distribution of radioactivity in female rat liver at time interval 60 minutes following intravenous administration of [123mTe]- Labeled-DL-cu-Amino-r-( phenyltel1uro) butyric Acid, expressed as mean dose per gram of tiss; type: ADME, organism-based; details: in vivo, 1 h; in short: as §1
[10] = test system: Rattus norvegicus; assay: Compound was evaluated for the distribution of radioactivity in female rat blood at time interval 4 hours following intravenous administration of [123mTe]- Labeled-DL-cu-Amino-r-( phenyltel1uro) butyric Acid, expressed as mean dose per gram of tissue; type: ADME, organism-based; details: in vivo; in short: as §1
[11] = test system: Rattus norvegicus; assay: Compound was evaluated for the distribution of radioactivity in female rat kidneys at time interval 4 hours following intravenous administration of [123mTe]- Labeled-DL-cu-Amino-r-( phenyltel1uro) butyric Acid, expressed as mean dose per gram of tissu; type: ADME, organism-based, Kidney; details: in vivo; in short: as §1
[12] = test system: Rattus norvegicus; assay: Compound was evaluated for the distribution of radioactivity in female rat pancreas at time interval 30 minutes following intravenous administration of [123mTe]- Labeled-DL-cu-Amino-r-( phenyltel1uro) butyric Acid, expressed as mean dose per gram of t; type: ADME, organism-based; details: in vivo, 0.5 h; in short: as §1
[13] = test system: Rattus norvegicus; assay: Compound was evaluated for the distribution of radioactivity in female rat pancreas at time interval 24 hours following intravenous administration of [123mTe]- Labeled-DL-cu-Amino-r-( phenyltel1uro) butyric Acid, expressed as mean dose per gram of tissue; type: ADME, organism-based; details: in vivo; in short: as §1
[14] = test system: Rattus norvegicus; assay: Compound was evaluated for the distribution of radioactivity in female rat liver at time interval 4 hours following intravenous administration of [123mTe]- Labeled-DL-cu-Amino-r-( phenyltel1uro) butyric Acid, expressed as mean dose per gram of tissue; type: ADME, organism-based; details: in vivo; in short: as §1
[15] = test system: Rattus norvegicus; assay: Compound was evaluated for the distribution of radioactivity in female rat spleen at time interval 30 minutes following intravenous administration of [123mTe]- Labeled-DL-cu-Amino-r-( phenyltel1uro) butyric Acid, expressed as mean dose per gram of tis; type: ADME, organism-based; details: in vivo, 0.5 h; in short: as §1
[16] = test system: Rattus norvegicus; assay: Compound was evaluated for the distribution of radioactivity in female rat pancreas at time interval 60 minutes following intravenous administration of [123mTe]- Labeled-DL-cu-Amino-r-( phenyltel1uro) butyric Acid, expressed as mean dose per gram of t; type: ADME, organism-based; details: in vivo, 1 h; in short: as §1
[17] = test system: Rattus norvegicus; assay: Compound was evaluated for the distribution of radioactivity in female rat spleene at time interval 24 hours following intravenous administration of [123mTe]- Labeled-DL-cu-Amino-r-( phenyltel1uro) butyric Acid, expressed as mean dose per gram of tiss; type: ADME, organism-based, Spleen; details: in vivo; in short: as §1
[18] = test system: Rattus norvegicus; assay: Compound was evaluated for the distribution of radioactivity in female rat kidneys at time interval 24 hours following intravenous administration of [123mTe]- Labeled-DL-cu-Amino-r-( phenyltel1uro) butyric Acid, expressed as mean dose per gram of tiss; type: ADME, organism-based, Kidney; details: in vivo; in short: as §1
[19] = test system: Rattus norvegicus; assay: Compound was evaluated for the distribution of radioactivity in female rat liver at time interval 24 hours following intravenous administration of [123mTe]- Labeled-DL-cu-Amino-r-( phenyltel1uro) butyric Acid, expressed as mean dose per gram of tissue; type: ADME, organism-based; details: in vivo; in short: as §1
[20] = test system: Rattus norvegicus; assay: Compound was evaluated for the distribution of radioactivity in female rat blood at time interval 60 minutes following intravenous administration of [123mTe]- Labeled-DL-cu-Amino-r-( phenyltel1uro) butyric Acid, expressed as mean dose per gram of tiss; type: ADME, organism-based; details: in vivo, 1 h; in short: as §1

NC(CC[Te]c1ccccc1)C(=O)O (stereo not given)
Dose [1]: 0.238%
Dose [2]: 2.628%
Dose [3]: 0.485%
Dose [4]: 1.019%
Dose [5]: 0.32%
Dose [6]: 0.208%
Dose [7]: 0.434%
Dose [8]: 0.234%
Dose [9]: 0.534%
Dose [10]: 0.451%
Dose [11]: 2.169%
Dose [12]: 0.206%
Dose [13]: 0.334%
Dose [14]: 1.046%
Dose [15]: 0.129%
Dose [16]: 0.654%
Dose [17]: 0.28%
Dose [18]: 1.489%
Dose [19]: 2.139%
Dose [20]: 0.497%
